Active and inactive are the calls of the source. No cut-off for these calls is given here.
Key:
[1] = Cmax in human at titreated po dose administered from day 1 to 4 followed by 200 mg, po QD administered up to day 11 measured on day 4; type: ADME, organism-based; design: dose 200 mg, route oral; conditions: in vivo
How it was run: (§1)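 Healthy male volunteers took part in a double-blind, randomized, placebo-controlled dose-escalation study, with cohorts of 8 (6 on drug, 2 on placebo). Each subject got an oral dose on day 1, then a 2-day washout, then dosing on days 4–11. The 200 mg qd group was titrated over days 1–4. Venous plasma was sampled predose and 0.5–12 h postdose on days 1, 4 and 11, and predose on days 5–10 for troughs.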

Homo sapiens [2] = assay: Antidyslipedic activity in human assessed as decrease in free fatty acid level at 50 to 200 mg, po administered as a single dose measured after 8 hrs relative to placebo control; type: functional, organism-based
Homo sapiens [3] = assay: Antidyslipidemic activity in dyslipidemia patient assessed as change in HDL-c level at 150 mg administered TID during four week study relative to control; type: functional
[4] = AUC (0 to 8 hrs) in human at 150 mg, po TID administered on day 1 followed by 2-days wash out period after which dosing continued up to day 11 measured on day 11; type: ADME, organism-based; design: time < 8 hr, dose 150 mg, route oral; conditions: plasma
How it was run: (§2)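 Double-blind, placebo-controlled, randomized dose-escalation study in healthy male volunteers, six cohorts of eight (six active, two placebo). Oral dose on day 1, two-day washout, then dosing days 4–11; the 200 mg qd cohort was titrated over days 1–4. Venous blood taken predose and at 0.5–12 h on days 1, 4 and 11; plasma drug measured. τ 12 h (bid), 24 h (qd), 8 h (tid), 6 h (qid).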

[5] = Tmax in human at 150 mg, po BID administered on day 1 followed by 2-day wash out period after which dosing continued up to day 11 measured on day 4; type: ADME, organism-based; conditions: in vivo
How it was run: (§3)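 Double-blind, placebo-controlled, randomized multiple oral dose study in healthy male volunteers (cohorts of eight; six active, two placebo). Dose given on day 1, then a two-day washout, then dosing days 4–11; for the QD arm, subjects were titrated over days 1–4. Venous plasma sampled predose and 0.5, 1, 1.5, 2, 4, 6, 8, 10, 12 h postdose on days 1, 4 and 11. Tmax reported as median (min–max).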

[6] = AUC (0 to 12 hrs) in human at 150 mg, po BID administered on day 1 followed by 2-day wash out period after which dosing continued up to day 11 measured on day 11; type: ADME, organism-based; design: dose 150 mg, time < 12 hr, route oral; conditions: plasma; how it was run: as §2
[7] = Tmax in human at 150 mg, po BID administered on day 1 followed by 2-day wash out period after which dosing continued up to day 11 measured on day 11; type: ADME, organism-based; conditions: in vivo; how it was run: as §3
Homo sapiens [8] = assay: Toxicity in dyslipedimc patient assessed as flushing at 150 mg administered TID during four week study; type: organism-based; conditions: in vivo
[9] = AUC (0 to 12 hrs) in human at 50 mg, po BID administered on day 1 followed by 2-day wash out period after which dosing continued up to day 11 measured on day 4; type: ADME, organism-based; design: time < 12 hr, dose 50 mg, route oral; conditions: plasma; how it was run: as §2
[10] = Tmax in human at 150 mg, po TID administered on day 1 followed by 2-days wash out period after which dosing continued up to day 11 measured on day 11; type: ADME, organism-based; conditions: in vivo; how it was run: as §3
Homo sapiens [11] = assay: Toxicity in po dosed human assessed as occurrence of flushing administered as single dose; type: organism-based; conditions: in vivo
How it was run: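 Healthy human volunteers received single oral doses. Flushing was recorded as a subject-reported adverse event and scored with a flushing symptoms questionnaire. It was compared qualitatively against a 1 g Niaspan dose.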

Rattus norvegicus = assay: Antidyslipedic activity in fasted Sprague-Dawley rat assessed as decrease in free fatty acid level at 0.1 to 30 mg/kg, po by NEFA C-free fatty acid assay; type: functional; design: scale not given: the % may be the effect or the level left; conditions: dose mg/kg 0.1-30
How it was run: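 Male Sprague-Dawley rats fasted, compound by oral gavage, serial plasma sampling after dosing for free fatty acids over a time course; vehicle-dosed control group.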

[12] = Cmin in human at 150 mg, po BID administered on day 1 followed by 2-day wash out period after which dosing continued up to day 11 measured on day 1 at 12 hrs; type: ADME, organism-based; conditions: in vivo, read-out: Cmin; how it was run: as §1
[13] = Terminal half life in mouse; type: ADME, organism-based; conditions: in vivo, read-out: beta t1/2 (converted)
Mus musculus = assay: Dose normalized AUC in po dosed mouse; type: ADME, organism-based; conditions: in vivo
[14] = Cmax in human at 150 mg, po TID administered on day 1 followed by 2-days wash out period after which dosing continued up to day 11 measured on day 1; type: ADME, organism-based; design: dose 150 mg, route oral; conditions: in vivo; how it was run: as §1

O=C(O)c1n[nH]c2c1C[C@H]1C[C@@H]21
Cmax [1]: 56.3 nM | Activity (Homo sapiens [2]): inactive | Activity (Homo sapiens [3]): 4.6% | AUC at 8 h [4]: 0.0879 µM·h | Tmax [5]: 1.5 h | AUC at 12 h [6]: 0.0788 µM·h | Tmax [7]: 1 h | Activity (Homo sapiens [8]): Non-toxic | AUC at 12 h [9]: 0.0261 µM·h | Tmax [10]: 1 h | MTD (Homo sapiens [11]): 200 mg | Activity (Rattus norvegicus): 90% | concentration at 12 h [12]: 0.316 nM | half-life [13]: 8.7 h | AUC/dose (Mus musculus): 4.1 µM·kg·h/mg | Cmax [14]: 48400 nM

— ChEMBL document CHEMBL2057168, “(1aR,5aR)1a,3,5,5a-Tetrahydro-1H-2,3-diaza-cyclopropa[a]pentalene-4-carboxylic acid (MK-1903): a potent GPR109a agonist that lowers free fatty acids in humans” (J Med Chem, 2012)
